pIC50, pKi: −log10 of the molar value. In brackets after ≈: the same amount, converted by molar mass.
Tested on: not listed separately
Experiment: Kinetic solubility of the compound
Type: physicochemical
Settings: not given

SMILES | Kinetic_solubility [µM]
COC(C)c1cc(Cl)c2c(c1Cl)C(=O)N(Cc1c(C)cc(C)[nH]c1=O)CC2 (stereo in doubt; (-)9a) | 55.3
COc1cc(C)[nH]c(=O)c1CN1CCc2c(Cl)cc(C(OC)C3(C)COC3)c(Cl)c2C1=O (stereo in doubt; (-)-24b) | 512

Same assay, conditions: read-out: Kinetic_solubility

SMILES | solubility kinetic [µM]
Cc1cc(C)c(CN2CCc3c(Cl)cc(C(CO)c4ccon4)c(Cl)c3C2=O)c(=O)[nH]1 (single isomer, unassigned; (+)) | 596 (≈ 276 µg/mL)
COC(c1cc(Cl)c2c(c1Cl)C(=O)N(Cc1c(C)cc(C)[nH]c1=O)CC2)C1CCN(C(C)=O)CC1 (single isomer, unassigned; (+)) | 532 (≈ 277 µg/mL)
COc1cc(C)[nH]c(=O)c1CN1CCc2c(Cl)cc(C(OC)C3CCN(C(=O)CO)CC3)c(Cl)c2C1=O (single isomer, unassigned; (+)) | 480 (≈ 265 µg/mL)
COc1cc(C)[nH]c(=O)c1CN1CCc2c(Cl)cc(C(OC)C3(C)COC3)c(Cl)c2C1=O (single isomer, unassigned; (+)) | 486 (≈ 234 µg/mL)
COC(c1cc(Cl)c2c(c1Cl)C(=O)N(Cc1c(C)cc(C)[nH]c1=O)CC2)C1CCS(=O)(=O)CC1 (stereo in doubt; (+)-18a) | 373 (≈ 197 µg/mL)
COC(c1cc(Cl)c2c(c1Cl)C(=O)N(Cc1c(C)cc(C)[nH]c1=O)CC2)C1CS(=O)(=O)C1 (stereo in doubt; (+)-19a) | 161 (≈ 80.4 µg/mL)
CCC(O)c1cc(Cl)c2c(c1Cl)C(=O)N(Cc1c(C)cc(C)[nH]c1=O)CC2 (stereo in doubt; (-)-3b) | 56 (≈ 22.9 µg/mL)
CCC(CO)c1cc(Cl)c2c(c1Cl)C(=O)N(Cc1c(C)cc(C)[nH]c1=O)CC2 (stereo in doubt; (-)-5b) | 443 (≈ 188 µg/mL)

Molecular target: Histone-lysine N-methyltransferase EZH2 (Homo sapiens, UniProt Q15910)
Experiment: Inhibition of EZH2 in human KARPAS422 cells assessed as reduction in H3K27me3 level after 72 hrs by ELISA
Settings: not given

Chain of Histone-lysine N-methyltransferase EZH2 (Homo sapiens, UniProt Q15910) (Q15910 whole entry): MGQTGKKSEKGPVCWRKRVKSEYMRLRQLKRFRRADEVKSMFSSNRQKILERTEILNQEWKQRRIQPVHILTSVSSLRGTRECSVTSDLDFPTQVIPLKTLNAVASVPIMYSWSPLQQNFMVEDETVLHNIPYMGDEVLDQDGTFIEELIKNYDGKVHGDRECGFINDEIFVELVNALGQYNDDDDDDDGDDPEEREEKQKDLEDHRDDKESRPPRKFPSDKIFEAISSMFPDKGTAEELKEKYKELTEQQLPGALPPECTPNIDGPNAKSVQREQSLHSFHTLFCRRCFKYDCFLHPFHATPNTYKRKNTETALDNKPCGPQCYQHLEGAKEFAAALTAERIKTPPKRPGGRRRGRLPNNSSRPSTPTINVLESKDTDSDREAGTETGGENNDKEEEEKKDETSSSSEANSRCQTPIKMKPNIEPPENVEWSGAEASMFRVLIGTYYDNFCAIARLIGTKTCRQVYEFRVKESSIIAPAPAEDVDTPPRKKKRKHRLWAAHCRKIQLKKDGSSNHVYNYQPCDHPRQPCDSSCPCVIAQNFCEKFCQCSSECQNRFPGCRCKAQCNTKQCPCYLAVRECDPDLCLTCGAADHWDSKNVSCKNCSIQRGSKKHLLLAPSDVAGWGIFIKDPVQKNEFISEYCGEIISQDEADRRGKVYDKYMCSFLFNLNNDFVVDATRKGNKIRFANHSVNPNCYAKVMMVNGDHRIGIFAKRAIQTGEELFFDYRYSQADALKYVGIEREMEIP

SMILES | pIC50
COc1cc(C)[nH]c(=O)c1CN1CCc2c(Cl)cc(C(OC)C3(C)COC3)c(Cl)c2C1=O (single isomer, unassigned; (+)) | 8.10
CCC(O)c1cc(Cl)c2c(c1Cl)C(=O)N(Cc1c(C)cc(C)[nH]c1=O)CC2 (stereo in doubt; (-)-3b) | 5.27
CCC(CO)c1cc(Cl)c2c(c1Cl)C(=O)N(Cc1c(C)cc(C)[nH]c1=O)CC2 (stereo in doubt; (-)-5b) | 6.17
COc1cc(C)[nH]c(=O)c1CN1CCc2c(Cl)cc(C(OC)C3(C)COC3)c(Cl)c2C1=O (stereo in doubt; (-)-24b) | 6.60

Tested on: not listed separately
Experiment: Passive permeability in MDCK cells at 2 uM after 90 mins by LC-MS/MS analysis
Type: ADME, cell-based, Canis lupus familiaris
Settings: dog, MDCK; read-out: permeability
How it was run: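 Low-efflux MDCK cells (MDCK-LE) on 96-well inserts, used on day 4. Monodirectional transport of 2 μM drug in transport buffer with 0.1% DMSO at 37 °C. Donor and receiver sampled at 0 and 90 min for LC−MS/MS. Donor pH 6.5 and 7.4, receiver pH 7.4.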

SMILES | Papp at […], 2 µM [×10⁻⁶ cm/s]
Cc1cc(C)c(CN2CCc3c(Cl)cc(C(CO)c4ccon4)c(Cl)c3C2=O)c(=O)[nH]1 (single isomer, unassigned; (+)) | 5.8
COC(c1cc(Cl)c2c(c1Cl)C(=O)N(Cc1c(C)cc(C)[nH]c1=O)CC2)C1CCN(C(C)=O)CC1 (single isomer, unassigned; (+)) | 11.5
COc1cc(C)[nH]c(=O)c1CN1CCc2c(Cl)cc(C(OC)C3CCN(C(=O)CO)CC3)c(Cl)c2C1=O (single isomer, unassigned; (+)) | 1.5
COc1cc(C)[nH]c(=O)c1CN1CCc2c(Cl)cc(C(OC)C3(C)COC3)c(Cl)c2C1=O (single isomer, unassigned; (+)) | 5.7
COC(c1cc(Cl)c2c(c1Cl)C(=O)N(Cc1c(C)cc(C)[nH]c1=O)CC2)C1CCS(=O)(=O)CC1 (stereo in doubt; (+)-18a) | 6.3
COC(c1cc(Cl)c2c(c1Cl)C(=O)N(Cc1c(C)cc(C)[nH]c1=O)CC2)C1CS(=O)(=O)C1 (stereo in doubt; (+)-19a) | 5.3
COC(C)c1cc(Cl)c2c(c1Cl)C(=O)N(Cc1c(C)cc(C)[nH]c1=O)CC2 (stereo in doubt; (-)9a) | 26

Same assay, conditions: dog, mdck, […], 2 µM

SMILES | permeability [×10⁻⁶ cm/s]
CCC(O)c1cc(Cl)c2c(c1Cl)C(=O)N(Cc1c(C)cc(C)[nH]c1=O)CC2 (stereo in doubt; (-)-3b) | 15.7
CCC(CO)c1cc(Cl)c2c(c1Cl)C(=O)N(Cc1c(C)cc(C)[nH]c1=O)CC2 (stereo in doubt; (-)-5b) | 10.9
COc1cc(C)[nH]c(=O)c1CN1CCc2c(Cl)cc(C(OC)C3(C)COC3)c(Cl)c2C1=O (stereo in doubt; (-)-24b) | 4.8

Tested on: KARPAS-422
Experiment: Antiproliferative activity against human KARPAS422 cells after 72 hrs by resazurin assay
Type: functional, cell-based
Settings: karpas-422

SMILES | pIC50
Cc1cc(C)c(CN2CCc3c(Cl)cc(C(CO)c4ccon4)c(Cl)c3C2=O)c(=O)[nH]1 (single isomer, unassigned; (+)) | 6.91
COC(c1cc(Cl)c2c(c1Cl)C(=O)N(Cc1c(C)cc(C)[nH]c1=O)CC2)C1CCN(C(C)=O)CC1 (single isomer, unassigned; (+)) | 7.66
COc1cc(C)[nH]c(=O)c1CN1CCc2c(Cl)cc(C(OC)C3CCN(C(=O)CO)CC3)c(Cl)c2C1=O (single isomer, unassigned; (+)) | 8.00
COc1cc(C)[nH]c(=O)c1CN1CCc2c(Cl)cc(C(OC)C3(C)COC3)c(Cl)c2C1=O (single isomer, unassigned; (+)) | 8.05
COC(c1cc(Cl)c2c(c1Cl)C(=O)N(Cc1c(C)cc(C)[nH]c1=O)CC2)C1CCS(=O)(=O)CC1 (stereo in doubt; (+)-18a) | 7.62
COC(c1cc(Cl)c2c(c1Cl)C(=O)N(Cc1c(C)cc(C)[nH]c1=O)CC2)C1CS(=O)(=O)C1 (stereo in doubt; (+)-19a) | 7.62
COC(C)c1cc(Cl)c2c(c1Cl)C(=O)N(Cc1c(C)cc(C)[nH]c1=O)CC2 (stereo in doubt; (-)9a) | 6.55
CCC(O)c1cc(Cl)c2c(c1Cl)C(=O)N(Cc1c(C)cc(C)[nH]c1=O)CC2 (stereo in doubt; (-)-3b) | 5.45
CCC(CO)c1cc(Cl)c2c(c1Cl)C(=O)N(Cc1c(C)cc(C)[nH]c1=O)CC2 (stereo in doubt; (-)-5b) | 6.30
COc1cc(C)[nH]c(=O)c1CN1CCc2c(Cl)cc(C(OC)C3(C)COC3)c(Cl)c2C1=O (stereo in doubt; (-)-24b) | 6.25

Tested on: not listed separately
Experiment: (§1) Intrinsic clearance in human liver microsomes assessed per mg protein at 1 uM preincubated for 10 mins followed by NADPH addition measured after 45 mins by LC-MS/MS analysis
Type: ADME, microsome
Settings: liver microsomes, read-out: CLH
How it was run: (§2)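 Test compound (1 μM) with pooled liver microsomes (0.8 mg/mL protein) in 100 mM potassium phosphate pH 7.4, 10 min preincubation, started with 2 mM NADPH, 45 min at 37 °C, in triplicate. Samples quenched with cold methanol containing buspirone internal standard, analysed by LC−MS/MS. CLint derived from t1/2 of parent loss (log-linear slope).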

SMILES | microsomal CLint at 1 µM [µL/min/mg]
CCC(CO)c1cc(Cl)c2c(c1Cl)C(=O)N(Cc1c(C)cc(C)[nH]c1=O)CC2 (stereo in doubt; (-)-5b) | 67.6
COc1cc(C)[nH]c(=O)c1CN1CCc2c(Cl)cc(C(OC)C3(C)COC3)c(Cl)c2C1=O (stereo in doubt; (-)-24b) | 168

Tested on: Liver
Experiment: as §1
Type: ADME, microsome
Settings: microsomes, 0.75 h, 1 µM
How it was run: as §2

SMILES | microsomal CLint [µL/min/mg]
Cc1cc(C)c(CN2CCc3c(Cl)cc(C(CO)c4ccon4)c(Cl)c3C2=O)c(=O)[nH]1 (single isomer, unassigned; (+)) | 21.2
COC(c1cc(Cl)c2c(c1Cl)C(=O)N(Cc1c(C)cc(C)[nH]c1=O)CC2)C1CCN(C(C)=O)CC1 (single isomer, unassigned; (+)) | 92.6
COc1cc(C)[nH]c(=O)c1CN1CCc2c(Cl)cc(C(OC)C3CCN(C(=O)CO)CC3)c(Cl)c2C1=O (single isomer, unassigned; (+)) | 25.6
COc1cc(C)[nH]c(=O)c1CN1CCc2c(Cl)cc(C(OC)C3(C)COC3)c(Cl)c2C1=O (single isomer, unassigned; (+)) | 207
COC(c1cc(Cl)c2c(c1Cl)C(=O)N(Cc1c(C)cc(C)[nH]c1=O)CC2)C1CCS(=O)(=O)CC1 (stereo in doubt; (+)-18a) | 40
COC(c1cc(Cl)c2c(c1Cl)C(=O)N(Cc1c(C)cc(C)[nH]c1=O)CC2)C1CS(=O)(=O)C1 (stereo in doubt; (+)-19a) | 52.5
COC(C)c1cc(Cl)c2c(c1Cl)C(=O)N(Cc1c(C)cc(C)[nH]c1=O)CC2 (stereo in doubt; (-)9a) | 158
CCC(O)c1cc(Cl)c2c(c1Cl)C(=O)N(Cc1c(C)cc(C)[nH]c1=O)CC2 (stereo in doubt; (-)-3b) | 8

Molecular target: Histone-lysine N-methyltransferase EZH2 (Homo sapiens, UniProt Q15910, Y641N)
Experiment: Inhibition of EZH2 Y641N mutant (unknown origin) using oligonucleosomes as substrate after 60 mins in presence of [3H]SAM by scintillation counting analysis
Settings: not given

Chain of Histone-lysine N-methyltransferase EZH2 (Homo sapiens, UniProt Q15910, Y641N) (Q15910 whole entry Y641N): as the sequence (Q15910 whole entry) above, with Y641N counted along it

SMILES | pKi
COc1cc(C)[nH]c(=O)c1CN1CCc2c(Cl)cc(C(OC)C3(C)COC3)c(Cl)c2C1=O (single isomer, unassigned; (+)) | 9.15
CCC(O)c1cc(Cl)c2c(c1Cl)C(=O)N(Cc1c(C)cc(C)[nH]c1=O)CC2 (stereo in doubt; (-)-3b) | 6.38
CCC(CO)c1cc(Cl)c2c(c1Cl)C(=O)N(Cc1c(C)cc(C)[nH]c1=O)CC2 (stereo in doubt; (-)-5b) | 7.85
COc1cc(C)[nH]c(=O)c1CN1CCc2c(Cl)cc(C(OC)C3(C)COC3)c(Cl)c2C1=O (stereo in doubt; (-)-24b) | 6.46

Tested on: not listed separately
Experiment: Lipophilicity, log D of the compound at pH 7.4
Settings: buffer, pH 7.4

SMILES | logD
CCC(CO)c1cc(Cl)c2c(c1Cl)C(=O)N(Cc1c(C)cc(C)[nH]c1=O)CC2 (stereo in doubt; (-)-5b) | 2.9
COc1cc(C)[nH]c(=O)c1CN1CCc2c(Cl)cc(C(OC)C3(C)COC3)c(Cl)c2C1=O (stereo in doubt; (-)-24b) | 2.2

Same assay, conditions: buffer, pH 7.4, logD

SMILES | logD
Cc1cc(C)c(CN2CCc3c(Cl)cc(C(CO)c4ccon4)c(Cl)c3C2=O)c(=O)[nH]1 (single isomer, unassigned; (+)) | 2
COC(c1cc(Cl)c2c(c1Cl)C(=O)N(Cc1c(C)cc(C)[nH]c1=O)CC2)C1CCN(C(C)=O)CC1 (single isomer, unassigned; (+)) | 2.9
COc1cc(C)[nH]c(=O)c1CN1CCc2c(Cl)cc(C(OC)C3CCN(C(=O)CO)CC3)c(Cl)c2C1=O (single isomer, unassigned; (+)) | 1.7
COc1cc(C)[nH]c(=O)c1CN1CCc2c(Cl)cc(C(OC)C3(C)COC3)c(Cl)c2C1=O (single isomer, unassigned; (+)) | 2.3
COC(c1cc(Cl)c2c(c1Cl)C(=O)N(Cc1c(C)cc(C)[nH]c1=O)CC2)C1CCS(=O)(=O)CC1 (stereo in doubt; (+)-18a) | 2.2
COC(C)c1cc(Cl)c2c(c1Cl)C(=O)N(Cc1c(C)cc(C)[nH]c1=O)CC2 (stereo in doubt; (-)9a) | 3.3

From ChEMBL document CHEMBL4024771, “Optimization of Orally Bioavailable Enhancer of Zeste Homolog 2 (EZH2) Inhibitors Using Ligand and Property-Based Design Strategies: Identification of Development Candidate …” (J Med Chem, 2018)
